# Measured values of several laboratories.
# Lines come from different studies, so protocols differ.
# Target: Wee1-like protein kinase (WEE1, Homo sapiens, UniProt P30291)
Structure (SMILES),observed,mode,technique,tested at,quantity,value
O=C(O)[C@H]1[C@H](Cn2nnc3ccccc3c2=O)CC[C@@H]1C(=O)c1ccc(OCCC2CCOCC2)cc1,cell-free assay,,competition with immobilised ligand,1 µM,remaining binding,100%
N#CCCc1ccc2c(c1)-c1[nH]c3ccc([N+](=O)[O-])cc3c1CC(=O)N2,cell-free assay,,,0.5 µM,remaining signal,100%
COc1cc(Cl)c(C(=O)N[C@@H](CN[C@H]2CC[C@@H](N)CC2)Cc2ccc(C#N)cc2)cc1-c1ccc(CN[C@H](C)c2ccc(C)cc2)o1,enzyme activity,inhibitor,,1 µM,remaining activity,102%
Cc1c(C(=O)O)cc(-c2ccc(C3CCNCC3)cc2)c2ccc(-c3ccc(C(F)(F)F)cc3)cc12,binding,,competition with immobilised ligand,1 µM,remaining binding,80%
Nc1nc(Nc2ccc(S(N)(=O)=O)cc2)nn1C(=O)c1c(F)cccc1F,cell-free assay,,,0.5 µM,remaining signal,83.6%
CC(=O)N1CCC(c2ccc(C(=O)NC3=NCCN3)cc2C(F)(F)F)CC1,cell-free assay,,competition with immobilised ligand,1 µM,remaining binding,100%
Nc1ncnc2occ(-c3ccc(NC(=O)Nc4cc(C(F)(F)F)ccc4F)cc3)c12,cell-free assay,inhibitor,,20 µM,remaining signal,17%
O=C(Nc1cnn(-c2csc(C(=O)NC3COC3)c2)c1)Nc1ccccc1Cl,enzyme activity,inhibitor,,5 µM,remaining activity,124%
Cc1ccc(C(=O)Nc2ccc(CN3CCN(C)CC3)c(C(F)(F)F)c2)cc1C#Cc1cnc2cccnn12,enzyme activity,inhibitor,,23.5 nM,remaining activity,100%
CC(C)(C)c1nc2c(s1)c1nc(N)ncc1c1ccc(NS(=O)(=O)c3c(F)cccc3F)c(F)c12,enzyme activity,inhibitor,radiometric,1 µM,remaining activity,87%
Cc1cnc(NC2CCOCC2)nc1-n1cnc(C(=O)NC(CN)c2cc(F)cc(Cl)c2)c1 (stereo not shown),enzyme activity,inhibitor,radiometric,1 µM,remaining activity,101%
C[C@H](NC(=O)c1cnc2n1[C@](C)(Cc1ccc(C#N)cc1)C(=O)N2c1cc(Cl)c(F)c(Cl)c1)C(=O)NC1(c2ccccn2)CC1,cell-free assay,,competition with immobilised ligand,1 µM,remaining binding,100%
Cc1ccc(Nc2nccc(N(C)c3ccc4c(C)n(C)nc4c3)n2)cc1S(N)(=O)=O,enzyme activity,inhibitor,,0.5 µM,remaining activity,95.3%
CN(c1nccc(-c2cnn3ncccc23)n1)C1CC1,binding,,,1 µM,remaining binding,100%
CC(C)(O)[C@H]1CC[C@H](Nc2ccc3ncc(-c4cccc(C(F)(F)F)c4)n3n2)CC1,enzyme activity,inhibitor,,1 µM,remaining activity,87.3%
O=C1NC(=O)c2cc(Nc3ccc(F)cc3)c(Nc3ccc(F)cc3)cc21,cell-free assay,,,0.5 µM,remaining signal,99.6%
